Data on seven compounds can be found in PubChem BioAssay.

A short description of assay [1]: inhibitors of TNFa-induced NFkB p65 translocation, primary screen, imaging, HUVEC, MLSMR starter and 10KST1 sets (AID 438;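 active = inhibition above 20% together with a positive visual image hit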;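 also: compound added about 3h40 before a 20 min TNFalpha stimulation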;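 as to inhibition: signal is the nuclear over cytoplasmic p65 intensity ratio per well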). The conditions noted are these: HUVEC TNFa-induced p65 nuclear translocation; cell count: measured here: nuclei count (cytotoxicity indicator), at 2.08 µM; inhibition: at 2 µM, stronger effect = higher value, 0% TNFa-plus-vehicle, 100% no-TNFa wells.
The nature of assay [2]: inhibitors of E-selectin induction by TNFa, primary screen, imaging, HUVEC, immunofluorescence, MLSMR starter and 10KST1 sets (AID 487;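 active = visually confirmed hit in the image check and inhibition above 20%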;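 as to inhibition: signal is fraction of cell area covered by stained E-selectin grains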;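 as to nuclei count: 100% = median nuclei count of all wells on the same plate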). Conditions: HUVEC TNFalpha-induced E-selectin immunofluorescence imaging, at 2 µM; inhibition: stronger effect = higher value; nuclei count: measured here: cell number, toxicity.
Assay [3] in a line: DUSP6 inhibitors restoring Erk phosphorylation by chemical complementation, primary imaging in DUSP6-transfected HeLa (AID 609).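 As to inhibition: phospho-Erk level distribution per well compared with pooled transfected vehicle control wells.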 The conditions noted are these: HeLa MKP-3 transfected, phospho-Erk imaging KS statistic, at 10 µM, cells stimulated with TPA for 15 min.
Assay [4] deals with Dual specificity protein phosphatase 6 (Homo sapiens) (UniProt Q16828). The assay is described as above. The conditions noted are these: HeLa MKP-3 transfected, phospho-Erk imaging KS statistic; at 10 µM; stronger effect = higher value; cells stimulated with TPA for 15 min.
Dual specificity protein phosphatase 6 (Homo sapiens), sequence (Q16828 whole entry, looked up): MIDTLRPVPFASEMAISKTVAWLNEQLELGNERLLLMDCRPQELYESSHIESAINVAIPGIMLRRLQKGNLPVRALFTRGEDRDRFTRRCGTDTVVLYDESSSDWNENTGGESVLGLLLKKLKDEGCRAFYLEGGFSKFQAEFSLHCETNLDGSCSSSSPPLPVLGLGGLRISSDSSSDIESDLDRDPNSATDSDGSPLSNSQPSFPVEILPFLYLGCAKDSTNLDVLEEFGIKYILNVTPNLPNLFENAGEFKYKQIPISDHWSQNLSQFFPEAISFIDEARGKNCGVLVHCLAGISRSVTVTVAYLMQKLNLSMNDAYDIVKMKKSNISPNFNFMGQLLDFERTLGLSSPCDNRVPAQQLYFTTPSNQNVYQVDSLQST
The target of assay [5] is Voltage-gated potassium channel subunit beta-2 (Rattus norvegicus) (UniProt P62483). The assay can be described thus: KvBeta enzyme negative modulators, primary screen, biochemical, NADPH fluorescence (AID 622;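 active = fluorescence slope higher than the sample average by over 3 SD, cut at about -0.22 in these data, passing the limit was not always enough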;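 also: slope of raw intensity against log time taken from 70 to 1610 s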). Conditions: recombinant KvBeta, 4-cyanobenzaldehyde reduction, at 10 µM, stronger effect = higher value.
Voltage-gated potassium channel subunit beta-2 (Rattus norvegicus), sequence (P62483 whole entry, looked up): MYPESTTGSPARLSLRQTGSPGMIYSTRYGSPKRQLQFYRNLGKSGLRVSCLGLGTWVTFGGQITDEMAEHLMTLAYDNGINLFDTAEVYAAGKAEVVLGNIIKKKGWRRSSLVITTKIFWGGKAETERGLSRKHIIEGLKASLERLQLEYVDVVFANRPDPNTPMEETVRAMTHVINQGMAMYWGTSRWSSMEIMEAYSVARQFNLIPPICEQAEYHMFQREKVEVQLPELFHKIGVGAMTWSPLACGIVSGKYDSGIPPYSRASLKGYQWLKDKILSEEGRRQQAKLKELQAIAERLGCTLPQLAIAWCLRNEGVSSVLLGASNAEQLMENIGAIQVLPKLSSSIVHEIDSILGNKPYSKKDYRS
The target is the same in assay [6]. The assay can be described thus: KvBeta positive modulators, primary screen, biochemical, NADPH fluorescence (AID 623;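 active = NADPH fluorescence slope more negative than the mean of all samples by about 3 SD, 99.7% confidence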;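 also: fluorescence intensity change per second fitted from 20 to 320 s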). The conditions noted are these: Recombinant KvBeta, NADPH fluorescence decrease slope, 10 min; at 10 µM; stronger effect = lower value.
In assay [7] the target is Muscarinic acetylcholine receptor M4 (Homo sapiens) (UniProt P08173). As to the kind of experiment: compounds altering M4/GIRK thallium flux, either direction, primary screen, M4 allosteric agonist project, cell-based, HEK293 M4/GIRK, BTC-AM (AID 625;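 active = fluorescence slope after compound addition differing from the mean of all tested samples at 99.7% confidence, mostly higher but some lower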;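 also: thallium influx through GIRK channels coupled to M4 in HEK293 cells with BTC-AM dye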). The conditions noted are these: at 10 µM, actives lie on both sides. The essentials: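 Material: HEK293 cells with M4 receptor and GIRK channels; Times: cells overnight at 37 °C, BTC-AM loading 1 h, reads 2 min total; Technique: kinetic BTC-AM fluorescence sampled at 1 Hz, 10 s pre-addition baseline; Read-out basis: slope over 15–24 s of trace normalized to starting intensity; Controls: carbachol positive, DMSO negative.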
Muscarinic acetylcholine receptor M4 (Homo sapiens), sequence (P08173 whole entry, looked up): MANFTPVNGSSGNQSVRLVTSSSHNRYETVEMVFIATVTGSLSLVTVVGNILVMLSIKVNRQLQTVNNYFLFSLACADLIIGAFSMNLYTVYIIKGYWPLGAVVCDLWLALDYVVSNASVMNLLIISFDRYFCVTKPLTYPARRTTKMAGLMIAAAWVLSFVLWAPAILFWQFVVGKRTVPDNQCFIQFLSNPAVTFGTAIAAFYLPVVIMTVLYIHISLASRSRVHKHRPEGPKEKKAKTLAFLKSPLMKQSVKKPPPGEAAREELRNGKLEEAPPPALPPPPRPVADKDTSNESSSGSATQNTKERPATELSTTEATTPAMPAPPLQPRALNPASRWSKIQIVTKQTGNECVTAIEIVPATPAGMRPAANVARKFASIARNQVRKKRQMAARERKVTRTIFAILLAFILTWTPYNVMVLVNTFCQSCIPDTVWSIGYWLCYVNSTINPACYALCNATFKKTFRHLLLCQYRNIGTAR

Assay [8] is described as follows: inhibitors of larval lipid processing in zebrafish, primary screen, whole organism, PED6 fluorescence, gall bladder and intestine (AID 686;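 active = a full or partial loss of lipid-probe fluorescence in the fish gall bladder, intestine or both, judged by eye; inactive = no fluorescence loss, or compound toxic to the fish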;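 also: larvae 5 to 7 days old with five fish per well; signal comes from phospholipase A2 cleavage of quenched PED6 carried via bile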). The conditions noted are these: Zebrafish larvae PED6 lipid processing, fluorescence scoring; screened at 20 µM (by protocol). The essentials:
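Incubation: overnight exposure of larvae to compound plus PED6 / Test system: live zebrafish larvae aged 5-7 days, whole organism / Amount: 5 larvae per well / Read-out basis: visual per-well fluorescence inhibition score / Signal: visual fluorescence microscopy scoring of gall bladder, gut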

Assay [9] is described as follows: inhibitors of Chlamydomonas gravitaxis, primary screen, whole organism, Chlamydomonas reinhardtii, WT vs cilia-less mutant, absorbance, 96-well (AID 463189;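 active = inhibition at or above 50% relative to wild type and mutant plate controls; inactive = inhibition below 50%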;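 also: 0% = wild type cc124 cells in DMSO and 100% = ciliumless bld1 mutant cells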). The conditions noted are these: OD600 absorbance, 2 days, at 10 µM, stronger effect = higher value.
The mark [10] stands for this setting: measured here: cell density z-score.
[11] abbreviates: measured here: nuclear c-Myc green intensity z-score.
[12] abbreviates: measured here: nuclear pErk red intensity z-score, stronger effect = higher value.

Structures are written as SMILES. Activity calls are given as the source filed them.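 The calls were made as follows, unless noted: active = compounds giving at least 50% inhibition in the cell-based MKP-3 phosphatase rescue imaging test; inactive = the rest.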

As to `CN(C)CCCN1C(=O)C(=O)/C(=C(/O)c2ccccc2)C1c1ccccn1` (stereo unspecified), the cell count in assay [1] is 473. For the same compound, the inhibition in assay [1] is -8.2% (inactive); in [2], -97.3% (inactive); in assay [4], 1.04% (inactive); in assay [9] it was 10.1% (inactive). For the same compound, the nuclei count in assay [2] was 158%. In addition, the z-score is 1.03 in assay [3] (setting [10]), -1.2 in assay [3] (setting [11]) and 0.352 in assay [3] (setting [12]). Besides, the fluorescence slope in assay [5] was -0.486 (inactive); in [7] it was 0.00459 (inactive). For the same compound, in assay [6], the NADPH fluorescence slope is -6.1e-05 (inactive). Further, the compound was classed as inactive in assay [8].

In the case of `CC1(C(=O)CSc2n[nH]c(-c3ccccc3Cl)n2)CCC(=O)O1` (stereo unspecified), the cell count in assay [1] was determined as 640. Further, the inhibition in assay [1] was -3.4% (inactive); in [2], -44.5% (inactive); in [4] it was -2.47% (inactive); in assay [9], 3.93% (inactive). In assay [2], this compound came in with a nuclei count of 144%. Also, the z-score in assay [3] (setting [10]) was 1.47; in assay [3] (setting [11]), -0.819; in assay [3] (setting [12]), -0.432. In addition, the fluorescence slope is -0.482 (inactive) in assay [5] and 0.0054 (inactive) in assay [7]. Further, in assay [6], the NADPH fluorescence slope was -7.8e-05 (inactive). Besides, the outcome in assay [8] was inactive.

Consider `CCC(=O)Nc1nc2ccccc2n1Cc1ccccc1C`, for which the cell count in assay [1] was found to be 480. Also, the inhibition is -2.1% (inactive) in assay [1], -158% (inactive) in assay [2], -3.97% (inactive) in [4] and -13.6% (inactive) in assay [9]. This compound also returned a nuclei count in [2] of 114%. For the same compound, the z-score was 0.4 in assay [3] (setting [10]), 0.0083 in [3] (setting [11]) and 0.265 in assay [3] (setting [12]). Further, the fluorescence slope in assay [5] is -0.407 (inactive); in assay [7], 0.00508 (inactive). The NADPH fluorescence slope in [6] is 1.4e-06 (inactive). In assay [8], the outcome was inactive.

Take `CCOC(=O)c1c(CN2CCN(CCO)CC2)n(C)c2cc(Br)c(OC)cc12`: the cell count in assay [1] stood at 380. Besides, the inhibition in assay [1] is -7.5% (inactive); in assay [2] it was -1.9% (inactive); in assay [4] it was -2.29% (inactive); in [9], 26.8% (inactive). For the same compound, the nuclei count in assay [2] amounted to 103%. The z-score in assay [3] (setting [10]) was -0.09; in assay [3] (setting [11]), 0.157; in assay [3] (setting [12]), 0.909. Further, the fluorescence slope in assay [5] was -0.4 (inactive); in [7], 0.00459 (inactive). Further, the NADPH fluorescence slope in [6] was 5.8e-06 (inactive). Further, the compound was called inactive in assay [8].

With `O=C(NCc1ccccc1)/C(=N\O)c1ccccc1`, the cell count in assay [1] amounted to 517. Further, the inhibition in assay [1] was -5.4% (inactive); in [2] it was 3.5% (inactive); in assay [4] it was -1.98% (inactive); in assay [9], -1.95% (inactive). In [2], this compound gave a nuclei count of 157%. Further, the z-score in assay [3] (setting [10]) is 0.588; in [3] (setting [11]), 0.215; in [3] (setting [12]), 0.627. In addition, the fluorescence slope is -0.382 (inactive) in [5] and 0.00503 (inactive) in [7]. In [6], the NADPH fluorescence slope was -1.6e-05 (inactive). In addition, in assay [8], the compound was classed as inactive.

`COc1ccc(C2NC3=C(CCC3)C3(C#N)C(OC)(OC)N=C(N)C23C#N)cc1` (stereo unspecified): in [1], the cell count amounted to 535. The inhibition in [1] is -13.1% (inactive); in assay [2], -35.8% (inactive); in [4], 1.42% (inactive); in [9], 30.4% (inactive). The compound also came in with a nuclei count in assay [2] of 134%. In addition, the z-score in assay [3] (setting [10]) was -0.336; in assay [3] (setting [11]), 0.913; in assay [3] (setting [12]), 0.179. For the same compound, the values for the fluorescence slope in assay [5] and in [7] were -0.438 (inactive) and 0.0052 (inactive), respectively. Besides, in assay [6], the NADPH fluorescence slope was -3.3e-05 (inactive). In addition, the compound was classed as inactive in [8].

In the case of `CCC(C(=O)Nc1nccs1)(C(F)(F)F)C(F)(F)F`, the cell count in assay [1] was 719. Further, the inhibition is -18.9% (inactive) in assay [1], -106% (inactive) in assay [2], 5.95% (inactive) in assay [4] and 0.594% (inactive) in assay [9]. For the same compound, the nuclei count in assay [2] amounted to 203%. Moreover, the z-score in assay [3] (setting [10]) was 0.755; in assay [3] (setting [11]), 0.213; in [3] (setting [12]), 0.296. For the same compound, the fluorescence slope was -0.49 (inactive) in [5] and 0.00509 (inactive) in [7]. In assay [6], the NADPH fluorescence slope was -6.4e-05 (inactive). The compound was called inactive in [8].
